Screening data as filed in PubChem.
M5 PAM: human M5 muscarinic receptor positive allosteric modulators, primary screen, CHO-K1 cells, Fluo-8 calcium fluorescence; Muscarinic acetylcholine receptor M5 (Homo sapiens), P08912; CHO-K1 hM5, ACh EC20 PAM; 0% = ACh EC20, 100% = ACh EC100; activation, % at 3 µM; hit rate 0.3% among 360,000; AID 624038, 2012;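 active means activation above the run cutoff, the mean activation of all test compounds plus 3 SD, cut at about 18% in these data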
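Assay system – human M5 receptor in CHO-K1 cells · Read-out – % activation, ACh-normalized · Technique – Fluo-8 calcium fluorescence · Dosing – single-point, 3 µM nominal · Incubation – Fluo-8 loading 80 min at 37 °C plus 30 min room temperature · Repeats – singlicate, one well per test compound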
M4 antag: human M4 muscarinic receptor antagonists, primary screen, CHO cells, Fluo-8 calcium fluorescence. Muscarinic acetylcholine receptor M4 (Homo sapiens), P08173. CHO-hM4 cells, ACh EC80. inhibition, % at 3 µM. hit rate 0.73% among 360,000. AID 624125, 2012;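 active means inhibition above its plate's cutoff, the mean inhibition of sample wells plus 3 SD, cut at about 27% in these data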;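 further: 0% = acetylcholine EC80 with DMSO and 100% = DMSO without agonist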
Target sequence (P08173 whole entry, looked up): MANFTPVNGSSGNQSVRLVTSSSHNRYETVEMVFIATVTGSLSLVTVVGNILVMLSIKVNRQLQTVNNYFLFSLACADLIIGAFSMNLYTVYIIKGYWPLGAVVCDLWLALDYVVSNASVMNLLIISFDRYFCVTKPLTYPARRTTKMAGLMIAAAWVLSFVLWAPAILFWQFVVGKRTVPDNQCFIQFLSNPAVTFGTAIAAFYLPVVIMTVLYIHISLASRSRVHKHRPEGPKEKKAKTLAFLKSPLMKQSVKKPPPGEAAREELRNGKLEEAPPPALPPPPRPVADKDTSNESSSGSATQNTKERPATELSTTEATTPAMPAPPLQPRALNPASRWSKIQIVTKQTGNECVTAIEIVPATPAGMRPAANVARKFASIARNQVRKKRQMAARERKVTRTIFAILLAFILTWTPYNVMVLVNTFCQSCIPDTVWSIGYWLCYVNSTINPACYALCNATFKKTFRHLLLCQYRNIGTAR
M4 ag: human M4 muscarinic receptor agonists, primary screen, CHO-K1 cells, Fluo-8 calcium fluorescence; Muscarinic acetylcholine receptor M4 (Homo sapiens), P08173; activation, % at 3 µM; hit rate 0.14% among 360,000; AID 624127, 2012; CHO-K1 hM4/Gqi5; vehicle 0%, full acetylcholine response 100%;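 active means activation above the run mean over all test wells plus 3 SD, cut at about 32% in these data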;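 further: peak over basal fluorescence ratio per well then scaled between controls; 0% = DMSO wells and 100% = acetylcholine at EC100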
CHRM4 PAM: human M4 muscarinic receptor positive allosteric modulators, primary screen, CHO-K1 cells, Fluo-8 calcium fluorescence; Muscarinic acetylcholine receptor M4 (Homo sapiens), P08173; activation, % at 3 µM; hit rate 0.4% among 360,000; AID 624126, 2012; CHO-K1 hM4/Gqi5, ACh EC20; 0% = ACh EC20, 100% = maximal ACh;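 active means activation above its plate's cutoff, the mean activation of sample wells plus 3 SD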
CHRM5 agonist: human M5 muscarinic receptor agonists, primary screen, CHO-K1 cells, Fluo-8 calcium fluorescence; activation, % at 3 µM; CHO-K1 hM5 cells; 0% DMSO wells, 100% maximal acetylcholine response; AID 624037, 2012; Muscarinic acetylcholine receptor M5 (Homo sapiens), P08912; hit rate 0.19% among 360,000;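 active means activation above the run's mean over test compounds plus 3 SD, cut at about 23% in these data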;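 further: signal is peak over basal fluorescence ratio across the kinetic read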
CHRM5 antagonist: human M5 muscarinic receptor antagonists, primary screen, CHO cells, Fluo-8 calcium fluorescence. Muscarinic acetylcholine receptor M5 (Homo sapiens), P08912. AID 624040, 2012. inhibition, % at 3 µM. hit rate 0.59% among 360,000. CHO-hM5 cells, ACh EC80;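 active means inhibition above a per-plate cutoff, the mean of that plate's test compounds plus 3 SD, cut at about 27% in these data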;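 further: 0% = acetylcholine EC80 with DMSO and 100% = DMSO without agonist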
An asterisk follows results filed as active. Shown are actives, neighbours in structure and some others; about 1.8% of the full set was active somewhere.

SMILES | M5 PAM | M4 antag | M4 ag | CHRM4 PAM | CHRM5 agonist | CHRM5 antagonist
COc1cc(/C=C2\S/C(=N/S(=O)(=O)c3ccc(C)cc3)NC2=O)c([N+](=O)[O-])cc1OC | 7 | 13 | 0 | 4 | -1 | -5
CCN(c1ccccc1)S(=O)(=O)c1ccc(C(=O)NC2CCN(Cc3ccccc3)CC2)cc1 | -43 | 46* | 25 | -12 | 0 | 22
Cc1ccc(-c2csc(N3CCC[C@@H]3C(=O)NCCn3c(-c4ccncc4)nc4ccccc43)n2)cc1 | -31 | 48* | 13 | -16 | -6 | 27
Cc1cccc(N2CCN(C(=S)NCCc3ccccc3)CC2)c1C | -4 | 6 | 1 | -5 | 1 | 6
COC(=O)C[C@@H]1C=C[C@H](NC(=O)Nc2ccc(OC)cc2)[C@@H](CO)O1 | 5 | -7 | 1 | 10 | 2 | -4
CC(C)(C)OC(=O)NCc1ccc(CNC(=O)c2nc[nH]c2C(=O)NCc2ccc(CNC(=O)OC(C)(C)C)cc2)cc1 | -10 | 2 | 8 | -4 | 5 | 1
CCCNC(=O)C1(C)CCN(CCOc2ccc(Cl)cc2)C1 (centres undefined) | -4 | -1 | 1 | -5 | -2 | 5
CCOC(=O)/C=c1\s/c(=C(\C#N)C(=O)NC)n(-c2ccccc2)c1=O | 23* | 2 | 1 | 18 | -2 | -12
Cc1[nH]c2ccccc2c1/C=N/NC(=O)c1cc(-c2ccccc2)n[nH]1 | -4 | 10 | 4 | -7 | 4 | 0
CCN(CC)c1ccc(/C=C/c2ccc3ccc(OC)cc3[n+]2CC)cc1 | -22 | 36* | 22 | -15 | 6 | 49*
O=S(=O)(/N=C(/Nc1cccnc1)c1ccccc1)c1ccc(F)cc1F | 6 | 10 | 0 | 2 | -3 | 5
CC(NC(=O)C1CCN(C(=O)Nc2ccccc2)CC1)c1ccccc1 (centres undefined) | -1 | -28 | 2 | 8 | -4 | -2
CC1=NOC(=O)/C1=C\c1ccc(-c2ccc(Cl)c(C(=O)O)c2)o1 | 5 | -2 | 1 | -4 | -1 | 9
Cc1ccc(NC(=O)c2cc(N3C(=O)C=CC3=O)ccc2N2CCOCC2)cc1 | 21* | 12 | 2 | -2 | 2 | 7
Cc1ccc(C(=O)/C=C/Nc2cccc(O)c2)cc1 | 35* | -2 | -1 | 18 | -1 | 18
O=S(=O)([N-]c1nc2ccccc2nc1-n1cc[n+](Cc2ccccc2)c1)c1ccc(Cl)cc1 | -4 | 6 | 0 | -5 | -2 | 10
CCc1nc2c(OCc3ccccc3C(=O)OC)cccn2c1N(C)C(=O)CC(C)C | -3 | -3 | 2 | -2 | -2 | -3
C=CCn1c(SCC(=O)NC2CCCC2)nc2ccccc21 | 0 | -1 | 1 | -5 | 0 | 1
CCC(C)(C)C1CCC2(CC1)NC(=O)N(CC(=O)NCCc1ccc(OC)c(OC)c1)C2=O (centres undefined) | 11 | 12 | 4 | -2 | 5 | -12
COc1cc2nc(N3CCN(C(=O)C4COc5ccccc5O4)CC3)nc(N)c2cc1OC (centres undefined) | -7 | 29* | 5 | -11 | 1 | 3
COc1cc(-n2c(=O)c3ccccc3n(Cc3ccccc3)c2=O)cc(OC)c1OC | 30* | -2 | 0 | 2 | 3 | 30*
Cc1cc(Br)ccc1NC(=O)CN1C(=O)C2C3CC(c4ccccc4)C(C3)C2C1=O (centres undefined) | -9 | 28* | 10 | -21 | 3 | 19
CC(=O)OCC(=O)C1(O)CCC2C3CC(C)C4=CC(=O)C=CC4(C)C3C(O)CC21C (centres undefined) | -1 | 0 | 4 | 5 | 2 | 1
COC(=O)c1c(C(=O)OC)c2c(-c3ccccc3)cc3cccc1n32 | -5 | 1 | 7 | -5 | 9 | 32*
CCOc1ccc(NC(=O)CCN2C(=O)c3ccccc3C2=O)cc1 | 2 | 1 | 2 | 1 | -6 | 15
